The text below walks through data of ChEMBL document CHEMBL5696442, “Discovery of type II inhibitors of TGFβ-activated kinase 1 (TAK1) and mitogen-activated protein kinase kinase kinase kinase 2 (MAP4K2)” (J Med Chem, 2015).

In assay [1] the target is T1, Mitogen-activated protein kinase kinase kinase 3 (Homo sapiens) (UniProt Q99759).
T1 sequence (whole entry): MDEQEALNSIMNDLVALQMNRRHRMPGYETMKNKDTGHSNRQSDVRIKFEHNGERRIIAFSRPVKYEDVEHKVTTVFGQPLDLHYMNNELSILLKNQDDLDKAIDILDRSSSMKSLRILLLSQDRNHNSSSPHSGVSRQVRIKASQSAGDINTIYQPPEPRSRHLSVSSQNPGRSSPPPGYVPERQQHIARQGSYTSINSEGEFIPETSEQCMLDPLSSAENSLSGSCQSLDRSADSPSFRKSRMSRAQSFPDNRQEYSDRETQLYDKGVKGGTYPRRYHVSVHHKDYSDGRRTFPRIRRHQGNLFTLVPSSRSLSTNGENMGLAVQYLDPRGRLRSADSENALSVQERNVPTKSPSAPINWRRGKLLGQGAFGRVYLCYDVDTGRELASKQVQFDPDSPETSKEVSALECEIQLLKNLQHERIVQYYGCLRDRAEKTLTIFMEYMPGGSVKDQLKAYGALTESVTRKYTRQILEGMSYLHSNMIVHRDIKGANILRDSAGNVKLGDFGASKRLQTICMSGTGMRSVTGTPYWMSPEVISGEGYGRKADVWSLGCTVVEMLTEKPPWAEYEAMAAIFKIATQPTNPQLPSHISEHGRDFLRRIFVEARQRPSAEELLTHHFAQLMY
Description: Inhibition of MAP3K3 Lys1 labeling site in human A-375 cells at 0.5 uM by KiNativ Profiling analysis relative to control. The class given is cell-based.

For assay [2], the target named is Mitogen-activated protein kinase kinase kinase 4 (Homo sapiens) (UniProt Q9Y6R4). The experiment in a line: Inhibition of MAP3K4 Lys2 labeling site in human A-375 cells at 0.5 uM by KiNativ Profiling analysis relative to control. The format is cell-based.
Mitogen-activated protein kinase kinase kinase 4 (Homo sapiens), sequence (Q9Y6R4 whole entry): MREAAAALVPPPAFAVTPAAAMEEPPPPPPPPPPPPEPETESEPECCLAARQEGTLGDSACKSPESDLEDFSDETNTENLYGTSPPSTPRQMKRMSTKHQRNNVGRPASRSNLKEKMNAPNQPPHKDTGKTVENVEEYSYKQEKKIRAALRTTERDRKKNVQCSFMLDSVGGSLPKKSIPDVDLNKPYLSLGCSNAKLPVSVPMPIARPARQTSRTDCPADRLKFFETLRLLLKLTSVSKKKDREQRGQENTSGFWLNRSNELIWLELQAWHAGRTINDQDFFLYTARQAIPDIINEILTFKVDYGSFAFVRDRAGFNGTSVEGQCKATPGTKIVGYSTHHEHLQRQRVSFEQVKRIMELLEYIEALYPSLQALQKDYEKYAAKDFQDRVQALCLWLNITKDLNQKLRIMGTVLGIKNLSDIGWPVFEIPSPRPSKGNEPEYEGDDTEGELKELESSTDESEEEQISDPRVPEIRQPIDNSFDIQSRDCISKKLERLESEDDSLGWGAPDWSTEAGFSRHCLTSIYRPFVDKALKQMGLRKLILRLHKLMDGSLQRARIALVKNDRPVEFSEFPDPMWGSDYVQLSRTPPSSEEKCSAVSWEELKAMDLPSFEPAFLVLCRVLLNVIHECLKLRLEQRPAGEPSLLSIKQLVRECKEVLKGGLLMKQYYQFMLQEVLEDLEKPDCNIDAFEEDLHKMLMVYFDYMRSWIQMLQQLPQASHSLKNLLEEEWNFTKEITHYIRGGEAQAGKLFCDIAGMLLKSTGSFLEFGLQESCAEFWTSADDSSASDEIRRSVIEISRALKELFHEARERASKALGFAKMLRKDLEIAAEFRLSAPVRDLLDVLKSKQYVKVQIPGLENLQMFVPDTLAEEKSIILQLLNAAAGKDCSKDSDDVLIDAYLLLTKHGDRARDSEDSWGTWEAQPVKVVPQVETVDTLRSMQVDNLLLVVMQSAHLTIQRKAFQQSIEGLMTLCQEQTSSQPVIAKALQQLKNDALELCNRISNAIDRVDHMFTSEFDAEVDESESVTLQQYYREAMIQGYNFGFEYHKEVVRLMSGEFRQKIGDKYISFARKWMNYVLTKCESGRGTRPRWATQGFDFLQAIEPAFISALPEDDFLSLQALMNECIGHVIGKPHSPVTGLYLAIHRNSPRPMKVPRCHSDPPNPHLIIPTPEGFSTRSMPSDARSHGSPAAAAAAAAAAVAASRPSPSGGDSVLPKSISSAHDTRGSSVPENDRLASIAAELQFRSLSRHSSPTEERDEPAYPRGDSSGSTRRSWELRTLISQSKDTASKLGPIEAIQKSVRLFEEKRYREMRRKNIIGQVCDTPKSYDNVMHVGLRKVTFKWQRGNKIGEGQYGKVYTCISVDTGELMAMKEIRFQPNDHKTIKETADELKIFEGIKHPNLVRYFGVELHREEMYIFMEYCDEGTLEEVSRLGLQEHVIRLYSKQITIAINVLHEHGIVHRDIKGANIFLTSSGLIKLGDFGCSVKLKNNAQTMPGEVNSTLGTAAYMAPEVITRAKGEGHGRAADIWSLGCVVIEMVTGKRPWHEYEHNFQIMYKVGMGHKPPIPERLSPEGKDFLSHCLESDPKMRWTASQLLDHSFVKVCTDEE
Assay [3] has as its target T2, Mitogen-activated protein kinase kinase kinase 7 (Homo sapiens, UniProt O43318).
T2 sequence (O43318 whole entry): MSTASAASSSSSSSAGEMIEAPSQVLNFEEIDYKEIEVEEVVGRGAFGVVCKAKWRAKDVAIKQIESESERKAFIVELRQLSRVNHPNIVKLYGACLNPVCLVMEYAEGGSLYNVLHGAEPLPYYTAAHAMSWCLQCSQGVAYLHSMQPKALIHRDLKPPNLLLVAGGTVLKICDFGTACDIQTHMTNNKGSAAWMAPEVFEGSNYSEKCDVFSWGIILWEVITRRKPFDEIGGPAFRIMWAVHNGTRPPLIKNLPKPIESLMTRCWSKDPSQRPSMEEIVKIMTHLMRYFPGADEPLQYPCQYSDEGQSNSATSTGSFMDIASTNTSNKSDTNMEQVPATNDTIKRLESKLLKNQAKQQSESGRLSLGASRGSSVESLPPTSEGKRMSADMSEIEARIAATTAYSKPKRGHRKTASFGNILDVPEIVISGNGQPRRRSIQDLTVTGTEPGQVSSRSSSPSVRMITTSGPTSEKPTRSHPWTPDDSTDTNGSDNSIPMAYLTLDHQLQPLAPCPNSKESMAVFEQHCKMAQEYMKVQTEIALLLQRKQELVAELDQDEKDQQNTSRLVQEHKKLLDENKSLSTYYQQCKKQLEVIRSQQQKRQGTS
The experiment in a line: Inhibition of TAK1 (unknown origin) Lys2 labeling site by KiNativ Profiling analysis.

Assay [4] addresses Ribosomal protein S6 kinase alpha-3 (Homo sapiens) (UniProt P51812). The experiment in a line: Inhibition of RSK2 domain2 Protein Kinase Domain in human A-375 cells at 0.05 uM by KiNativ Profiling analysis relative to control. The class given is cell-based.
Assay [5] addresses T3, Mitogen-activated protein kinase kinase kinase kinase 2 (Homo sapiens, UniProt Q12851).
T3 sequence (Q12851 whole entry): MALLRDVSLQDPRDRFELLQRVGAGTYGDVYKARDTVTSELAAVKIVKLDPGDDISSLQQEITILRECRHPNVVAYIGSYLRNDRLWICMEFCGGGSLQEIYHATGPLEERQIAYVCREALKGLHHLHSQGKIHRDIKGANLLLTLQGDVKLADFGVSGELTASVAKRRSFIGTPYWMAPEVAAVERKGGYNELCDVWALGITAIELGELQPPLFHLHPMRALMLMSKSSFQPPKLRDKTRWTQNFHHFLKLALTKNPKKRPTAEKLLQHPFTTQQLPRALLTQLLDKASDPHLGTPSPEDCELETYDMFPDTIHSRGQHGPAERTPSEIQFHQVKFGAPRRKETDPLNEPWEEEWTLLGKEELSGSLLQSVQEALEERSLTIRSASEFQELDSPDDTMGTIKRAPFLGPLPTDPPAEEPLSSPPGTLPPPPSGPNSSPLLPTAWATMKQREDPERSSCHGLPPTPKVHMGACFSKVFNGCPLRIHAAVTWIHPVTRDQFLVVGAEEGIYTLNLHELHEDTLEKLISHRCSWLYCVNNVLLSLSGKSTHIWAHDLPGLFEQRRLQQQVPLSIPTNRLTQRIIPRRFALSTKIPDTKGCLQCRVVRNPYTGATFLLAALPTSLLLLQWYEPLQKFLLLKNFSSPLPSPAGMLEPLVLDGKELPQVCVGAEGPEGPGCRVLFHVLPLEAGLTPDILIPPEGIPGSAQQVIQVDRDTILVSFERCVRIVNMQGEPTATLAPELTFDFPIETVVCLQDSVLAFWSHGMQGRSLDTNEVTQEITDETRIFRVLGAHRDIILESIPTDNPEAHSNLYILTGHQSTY
The experiment in a line: Inhibition of MAP4K2 (unknown origin) Lys1 labeling site by KiNativ Profiling analysis.

Assay [6] deals with MEF. The experiment in a line: Inhibition of TGF-beta induced p38 MAPK phosphorylation level in TAK1 deficient mouse MEF cells incubated for 1 hr followed by TGF-beta stimulation by Western blot analysis. The format is functional, cell-based. The settings on record: dose <= 500.0 nM. In short, it runs like this: (§1)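 In serum-starved WT and TAK1–/– MEFs (0.1% FBS, 16 h), inhibitor was added 1 h before TGFβ (50 pM, 45 min). Cleared lysates were immunoblotted for phospho-SMAD2 and phospho-p38.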
In general terms: In western blotting, separated proteins are transferred to a membrane and probed.

Assay [7] deals with MEF. The experiment in a line: Inhibition of IL-1 induced p38 MAPK phosphorylation level in TAK1 deficient mouse MEF cells incubated for 1 hr followed by IL-1 stimulation by Western blot analysis. The format is functional, cell-based. The following applies: dose <= 500.0 nM. In short, it runs like this: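 WT and TAK1-null MEFs were grown in DMEM with 10% FBS and held in 0.1% FBS for 16 h. Compound was added 1 h before mouse IL-1α (5 ng/mL, 10 min). Cells were lysed in ice-cold buffer and extracts cleared at 16000g. Phospho-p38 was detected by Western blot.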

The target of assay [8] is T4, Mitogen-activated protein kinase kinase kinase kinase 2 (Homo sapiens) (UniProt Q12851).
T4 sequence (whole entry): T3 sequence (Q12851 whole entry)
The experiment in a line: Inhibition of MAP4K2 Lys1 labeling site in human A-375 cells at 0.5 uM by KiNativ Profiling analysis relative to control. The class given is cell-based.

The subject of assay [9] is MEF. Description: Inhibition of TGF-beta induced SMAD2 phosphorylation level in TAK1 deficient mouse MEF cells at upto 500 nM incubated for 1 hr followed by TGF-beta stimulation by Western blot analysis. The class given is functional, cell-based. In short, it runs like this:
as §1

Assay [10] concerns the target T5, Mitogen-activated protein kinase kinase kinase 7 (Homo sapiens) (UniProt O43318).
T5 sequence (whole entry): T2 sequence (O43318 whole entry)
Description: Inhibition of TAK1 Lys2 labeling site in human A-375 cells at 0.5 uM by KiNativ Profiling analysis relative to control. The class given is cell-based.

Broadly, the inhibition is the drop in the measured response relative to a control, in per cent. What is called IC50 is the concentration needed to halve the response being measured. High values mean a need for much substance, low ones inhibition by little substance.

Activity calls are given as the source filed them. The calls are words filed in the database; no cut-off is given here.

Ribosomal protein S6 kinase alpha-3 (Homo sapiens), sequence (P51812 whole entry, the tested form may be a part): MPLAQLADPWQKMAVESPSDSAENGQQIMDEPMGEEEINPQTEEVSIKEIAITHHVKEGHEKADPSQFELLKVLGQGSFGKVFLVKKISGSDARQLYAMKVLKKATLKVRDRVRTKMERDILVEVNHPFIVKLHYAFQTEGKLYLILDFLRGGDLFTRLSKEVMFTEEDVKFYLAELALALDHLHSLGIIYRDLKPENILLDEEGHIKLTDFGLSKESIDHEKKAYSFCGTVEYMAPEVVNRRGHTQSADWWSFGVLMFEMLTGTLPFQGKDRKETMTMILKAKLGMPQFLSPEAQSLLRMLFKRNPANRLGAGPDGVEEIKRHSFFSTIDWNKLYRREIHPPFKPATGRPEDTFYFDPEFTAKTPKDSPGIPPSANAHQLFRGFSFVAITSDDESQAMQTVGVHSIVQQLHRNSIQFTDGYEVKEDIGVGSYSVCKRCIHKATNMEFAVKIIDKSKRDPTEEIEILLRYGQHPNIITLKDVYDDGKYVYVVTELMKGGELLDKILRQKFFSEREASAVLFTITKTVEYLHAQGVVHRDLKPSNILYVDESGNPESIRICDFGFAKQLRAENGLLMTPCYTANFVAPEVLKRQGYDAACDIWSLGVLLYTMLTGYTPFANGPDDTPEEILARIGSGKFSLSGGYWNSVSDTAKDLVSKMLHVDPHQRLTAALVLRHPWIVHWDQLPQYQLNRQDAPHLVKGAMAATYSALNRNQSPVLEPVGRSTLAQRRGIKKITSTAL

For the compound `CCN1CCN(Cc2ccc(NC(=O)c3ccc(C)c(/C=C/c4cnc5[nH]ccc5c4OC)c3)cc2C(F)(F)F)CC1`, the inhibition is 33.4% in [1], -4.4% in [2] and -9.9% in [4]. For the same compound, the IC50 in assay [3] amounted to 41 nM; in assay [5], 98 nM.
On to `CNc1cc(Oc2cc(C(=O)Nc3cc(-n4cnc(C)c4)cc(C(F)(F)F)c3)ccc2C)ncn1`, for which the values for the IC50 in [3] and in [5] were greater than 1110 nM and 129 nM, respectively. Also, the inhibition result in [6] was “Dose-Dependent Effect”; in assay [7], “Dose-Dependent Effect”; in [8], 79.7%; in assay [10] it was 29.3%. Besides, the inhibition entry in assay [9] is “inactive”.
Consider `CCN1CCN(Cc2ccc(NC(=O)c3ccc(C)c(Oc4ccnc5[nH]ccc45)c3)cc2C(F)(F)F)CC1`, for which the inhibition in [1] is 42%; in assay [2], 1.2%; in assay [6], “Dose-Dependent Effect”; in assay [7] it was “Dose-Dependent Effect”; in assay [4], 3.1%; in [8], greater than 99.5%. In addition, the inhibition in [10] came out at 97.1%. In [3], this compound gave an IC50 of 149 nM. Moreover, the inhibition entry in assay [9] is “Active”.
Regarding `CNc1cc(Oc2cc(C(=O)Nc3cc(N4CCN(C)CC4)cc(C(F)(F)F)c3)ccc2C)ncn1`, the 50% inhibitory concentration (IC50) stood at 2700 nM in assay [3] and 37.2 nM in assay [5]. Moreover, the inhibition result was “Dose-Dependent Effect” in [6], “Dose-Dependent Effect” in assay [7], 85.3% in assay [8] and 7% in assay [10]. For the same compound, the inhibition entry in assay [9] was “inactive”.
